Experimental data published in ChEMBL document CHEMBL3421537, “Synthesis and biological evaluation of nitrated 7-, 8-, 9-, and 10-hydroxyindenoisoquinolines as potential dual topoisomerase I (Top1)-tyrosyl-DNA phosphodiesterase I (TDP1) inhibitors” (J Med Chem, 2015).
Activity calls are given as the source filed them.

Experiments:
[1] = molecular target: T1, DNA topoisomerase 1 (Homo sapiens) (UniProt P11387); test: Inhibition of human recombinant Top1 expressed in baculovirus-infected insect Sf9 cells using 3'-[32P]-end-labeled 117 bp DNA as substrate assessed as inhibition of DNA cleavage after 20 mins by PAGE analysis relative to 1 uM camptothecin
T1 sequence (whole entry): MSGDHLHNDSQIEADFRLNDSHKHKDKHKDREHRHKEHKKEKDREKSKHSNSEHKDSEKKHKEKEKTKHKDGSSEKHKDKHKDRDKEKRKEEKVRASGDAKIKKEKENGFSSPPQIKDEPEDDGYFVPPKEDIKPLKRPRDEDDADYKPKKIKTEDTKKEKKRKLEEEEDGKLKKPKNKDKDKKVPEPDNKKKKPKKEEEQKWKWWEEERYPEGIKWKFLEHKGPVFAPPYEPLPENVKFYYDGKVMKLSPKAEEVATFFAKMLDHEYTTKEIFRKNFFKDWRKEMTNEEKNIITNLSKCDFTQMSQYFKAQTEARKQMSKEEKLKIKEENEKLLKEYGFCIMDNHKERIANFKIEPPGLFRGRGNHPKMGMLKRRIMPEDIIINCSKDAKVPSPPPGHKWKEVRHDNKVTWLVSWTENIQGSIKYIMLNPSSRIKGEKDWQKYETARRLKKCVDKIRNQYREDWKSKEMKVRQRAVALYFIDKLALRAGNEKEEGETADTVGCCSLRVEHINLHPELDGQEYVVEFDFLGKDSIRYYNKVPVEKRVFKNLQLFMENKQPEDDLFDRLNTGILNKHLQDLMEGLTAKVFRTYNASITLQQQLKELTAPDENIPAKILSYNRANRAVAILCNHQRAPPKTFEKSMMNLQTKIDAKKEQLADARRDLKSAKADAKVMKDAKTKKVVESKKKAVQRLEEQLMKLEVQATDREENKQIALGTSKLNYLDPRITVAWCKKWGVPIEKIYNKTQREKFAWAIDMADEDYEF
Outline: (§1)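 About 2 nM 3′-[32P]-end-labeled 117-bp DNA (Klenow fill-in with [α32P]dGTP) incubated with recombinant Top1 and compound for 20 min at room temperature. Stopped with 0.5% SDS, run on 20% denaturing PAGE, read by phosphorimager. Cleavage bands scored visually against 1 μM camptothecin on a 0 to +++++ scale.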

[2] = molecular target: Tyrosyl-DNA phosphodiesterase 1 (Homo sapiens, UniProt Q9NUW8); test: Inhibition of human recombinant TDP1 assessed as hydrolysis of N14Y to N14P after 15 mins by PAGE analysis
HOP-62 = test: Cytotoxicity against human HOP62 cells; type: functional
Outline: (§2)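 NCI-60 screen (NCI-DTP): one-dose prescreen at 10 μM, then five concentrations from 100 μM to 10 nM for compounds passing the cutoff. GI50 (50% growth inhibition) interpolated from the five-dose data. Single determination.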

[3] = Cytotoxicity against human HCT116 cells; type: functional; conditions: HCT-116; outline: as §2
SF-539 = test: Cytotoxicity against human SF539 cells; type: functional; outline: as §2
[4] = Cytotoxicity against human UACC62 cells; type: functional; conditions: UACC-62; outline: as §2
[5] = Cytotoxicity against human OVCAR3 cells; type: functional; conditions: OVCAR-3; outline: as §2
SN12C = test: Cytotoxicity against human SN12C cells; type: functional; outline: as §2
DU-145 = test: Cytotoxicity against human DU145 cells; type: functional; outline: as §2
MCF7 = test: Cytotoxicity against human MCF7 cells; type: functional; outline: as §2
[6] = molecular target: T1, DNA topoisomerase 1 (Homo sapiens); test: Inhibition of human recombinant Top1 expressed in baculovirus-infected insect Sf9 cells using 3'-[32P]-end-labeled 117 bp DNA as substrate assessed as inhibition of DNA cleavage after 20 mins by PAGE analysis; outline: as §1
[7] = molecular target: T1, DNA topoisomerase 1 (Homo sapiens); test: Poisoning activity at human recombinant Top1 expressed in baculovirus-infected insect Sf9 cells using 3'-[32P]-end-labeled 117 bp DNA as substrate assessed as trapping of enzyme cleavage complex at 0.005 to 100 uM measured after 20 mins by PAGE analysis; outline: as §1
[8] = molecular target: T1, DNA topoisomerase 1 (Homo sapiens); test: Poisoning activity at human recombinant Top1 expressed in baculovirus-infected insect Sf9 cells using 3'-[32P]-end-labeled 117 bp DNA as substrate assessed as delay in reversal of drug-enzyme-DNA cleavage complex formation at 1 uM measured over 10 mins by PAGE analysis

Tyrosyl-DNA phosphodiesterase 1, sequence (Q9NUW8 whole entry): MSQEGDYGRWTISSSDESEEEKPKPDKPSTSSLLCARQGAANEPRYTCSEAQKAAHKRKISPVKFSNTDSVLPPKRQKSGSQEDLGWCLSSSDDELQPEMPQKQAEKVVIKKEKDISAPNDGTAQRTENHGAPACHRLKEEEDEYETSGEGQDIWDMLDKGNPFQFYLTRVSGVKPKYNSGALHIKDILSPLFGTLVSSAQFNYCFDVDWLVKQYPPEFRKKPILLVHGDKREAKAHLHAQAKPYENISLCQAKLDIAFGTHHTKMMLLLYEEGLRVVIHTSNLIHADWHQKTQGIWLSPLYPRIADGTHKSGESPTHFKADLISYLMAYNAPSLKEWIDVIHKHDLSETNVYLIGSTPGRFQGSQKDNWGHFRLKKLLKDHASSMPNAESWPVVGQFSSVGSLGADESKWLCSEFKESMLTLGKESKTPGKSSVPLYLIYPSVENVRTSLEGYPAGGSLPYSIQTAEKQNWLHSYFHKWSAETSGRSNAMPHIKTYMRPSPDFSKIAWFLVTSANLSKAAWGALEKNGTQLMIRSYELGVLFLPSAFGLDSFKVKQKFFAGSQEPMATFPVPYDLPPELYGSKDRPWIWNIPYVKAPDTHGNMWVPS

SMILES	inhibition [1]	IC50 [2]	GI50 (HOP-62)	GI50 [3]	GI50 (SF-539)	GI50 [4]	GI50 [5]	GI50 (SN12C)	GI50 (DU-145)	GI50 (MCF7)	inhibition [2]	inhibition [6]	Activity [7]	Activity [8]
O=C1c2cc(O)ccc2-c2c1c1ccc([N+](=O)[O-])cc1c(=O)n2CCCN1CCOCC1	Active	> 111 µM	< 10 nM	< 10 nM	< 10 nM	< 10 nM	< 10 nM	< 10 nM	< 10 nM	< 10 nM	–	–	–	–
O=C1c2cccc(O)c2-c2c1c1ccc([N+](=O)[O-])cc1c(=O)n2CCCn1ccnc1	75%	> 111 µM	–	–	–	–	–	–	–	–	–	–	–	–
COc1cc2c(cc1O)C(=O)c1c-2n(CCCN2CCOCC2)c(=O)c2cc(OC)c(OC)cc12	–	> 111 µM	–	–	–	–	–	–	–	–	–	–	–	–
COc1cc2c(cc1O)-c1c(c3ccc([N+](=O)[O-])cc3c(=O)n1CCCn1ccnc1)C2=O	50%	–	85 nM	71 nM	49 nM	–	320 nM	51 nM	51 nM	20 nM	–	–	–	–
COc1cc2c(cc1O)-c1c(c3ccc([N+](=O)[O-])cc3c(=O)n1CCCN)C2=O	50%	–	470 nM	150 nM	660 nM	950 nM	1700 nM	450 nM	430 nM	170 nM	Dose-dependent effect	–	–	–
O=C1c2ccccc2-c2c1c1ccccc1c(=O)n2CCCNCCCNCCCn1c2c(c3ccccc3c1=O)C(=O)c1ccccc1-2	–	–	–	–	–	–	–	–	–	–	Dose-dependent effect	–	–	–
COc1cc2c(cc1O)C(=O)c1c-2n(CCCN2CCOCC2)c(=O)c2cc([N+](=O)[O-])ccc12	50%	> 111 µM	< 10 nM	< 10 nM	< 10 nM	< 10 nM	–	< 10 nM	< 10 nM	< 10 nM	Dose-dependent effect	–	–	–
COc1cc2c(cc1O)-c1c(c3cc(OC)c(OC)cc3c(=O)n1CCCn1ccnc1)C2=O	–	> 111 µM	–	–	–	–	–	–	–	–	–	–	–	–
O=C1c2ccc(O)cc2-c2c1c1ccc([N+](=O)[O-])cc1c(=O)n2CCCn1ccnc1	75%	> 111 µM	–	< 10 nM	< 10 nM	< 10 nM	23 nM	< 10 nM	< 10 nM	< 10 nM	–	Dose-dependent effect	–	–
NCCCn1c2c(c3ccc([N+](=O)[O-])cc3c1=O)C(=O)c1cc(O)ccc1-2	Active	–	56 nM	78 nM	30 nM	41 nM	220 nM	46 nM	52 nM	26 nM	–	–	–	–
O=C1c2cc(O)ccc2-c2c1c1ccc([N+](=O)[O-])cc1c(=O)n2CCCBr	Active	–	–	< 10 nM	< 10 nM	< 10 nM	23 nM	< 10 nM	< 10 nM	< 10 nM	–	–	Active	Active
O=C1c2c(O)cccc2-c2c1c1ccc([N+](=O)[O-])cc1c(=O)n2CCCn1ccnc1	75%	> 111 µM	81 nM	130 nM	150 nM	180 nM	230 nM	170 nM	130 nM	56 nM	–	Dose-dependent effect	–	–
COc1cc2c(cc1O)C(=O)c1c-2n(CCCN)c(=O)c2cc([N+](=O)[O-])ccc12	50%	–	< 10 nM	< 10 nM	< 10 nM	< 10 nM	27 nM	< 10 nM	< 10 nM	< 10 nM	Dose-dependent effect	–	–	–
O=C1c2cc(O)ccc2-c2c1c1ccc([N+](=O)[O-])cc1c(=O)n2CCCn1ccnc1	75%	> 111 µM	< 10 nM	< 10 nM	< 10 nM	< 10 nM	19 nM	< 10 nM	< 10 nM	< 10 nM	–	–	–	–
NCCCn1c2c(c3ccc([N+](=O)[O-])cc3c1=O)C(=O)c1c(O)cccc1-2	75%	–	1900 nM	470 nM	1700 nM	2500 nM	2900 nM	3400 nM	1200 nM	250 nM	–	–	–	–
O=C1c2ccc(O)cc2-c2c1c1ccc([N+](=O)[O-])cc1c(=O)n2CCCN1CCOCC1	Active	> 111 µM	25 nM	26 nM	21 nM	20 nM	41 nM	36 nM	34 nM	< 10 nM	–	Dose-dependent effect	–	–
COc1cc2c(cc1O)C(=O)c1c-2n(CCCn2ccnc2)c(=O)c2cc(OC)c(OC)cc12	–	> 111 µM	–	–	–	–	–	–	–	–	–	–	–	–
O=C1c2cccc(O)c2-c2c1c1ccc([N+](=O)[O-])cc1c(=O)n2CCCN1CCOCC1	50%	> 111 µM	–	–	–	–	–	–	–	–	–	–	–	–
COc1cc2c(cc1O)C(=O)c1c-2n(CCCn2ccnc2)c(=O)c2cc([N+](=O)[O-])ccc12	20%	> 111 µM	< 10 nM	< 10 nM	< 10 nM	< 10 nM	< 10 nM	< 10 nM	< 10 nM	< 10 nM	Dose-dependent effect	–	–	–
CC[C@@]1(O)C(=O)OCc2c1cc1n(c2=O)Cc2cc3ccccc3nc2-1	–	–	–	–	–	–	–	–	–	–	–	–	–	inactive
COc1cc2c(cc1O)-c1c(c3ccc([N+](=O)[O-])cc3c(=O)n1CCCN1CCOCC1)C2=O	50%	> 111 µM	79 nM	–	130 nM	39 nM	720 nM	63 nM	110 nM	35 nM	–	–	–	–
O=C1c2c(O)cccc2-c2c1c1ccc([N+](=O)[O-])cc1c(=O)n2CCCN1CCOCC1	50%	> 111 µM	12000 nM	550 nM	200 nM	390 nM	29000 nM	–	–	64 nM	–	Dose-dependent effect	–	–
NCCCn1c2c(c3ccc([N+](=O)[O-])cc3c1=O)C(=O)c1cccc(O)c1-2	50%	–	–	–	–	–	–	–	–	–	–	–	–	–
NCCCn1c2c(c3ccc([N+](=O)[O-])cc3c1=O)C(=O)c1ccc(O)cc1-2	75%	–	–	220 nM	210 nM	–	270 nM	–	350 nM	120 nM	–	–	–	–
